Consider one compound from ChEMBL document CHEMBL1153548 (Antimicrob Agents Chemother, 2007).

Values after ≈ are worked out from the molar mass of the structure shown.

The nature of data set [1]: Efflux clearance from middle ear fluid to plasma in Chinchilla lanigera assessed as unbound Km at 40000 ug/kg, iv followed by local dose of 19 ug/kg into intra-middle ear by compartmental microdialysis. In kind it is ADME, organism-based.
Data set [2] can be described thus: Terminal half life in Chinchilla lanigera at 15 mg/kg, iv. In kind it is ADME, organism-based. Also on record: dose 15 mg/kg, route intravenous. The settings on record: in vivo, read-out: beta t1/2 (converted). The method, boiled down: (§1)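 Conscious, freely moving chinchillas were cannulated in the femoral artery and jugular vein. […] Arterial plasma was taken predose, at time zero and at 10-12 points up to 180 min, then stored at –60°C. Unbound drug was measured by ultrafiltration (1,500 x g, 15 min, 37°C) followed by C18 solid-phase extraction and HPLC.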

The test system of data set [3] is Streptococcus pneumoniae. Briefly: Antimicrobial activity against amoxicillin-resistant Streptococcus pneumoniae. The format is functional.
The test system of data set [4] is Streptococcus pneumoniae. Briefly: Antimicrobial activity against Streptococcus pneumoniae WT3 infected in bolus iv dosed Chinchilla lanigera assessed as log reduction in bacterial count within 10 hrs of additional local drug administration into intra-middle ear. In kind it is functional. An outline of the steps: (§2)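 Awake chinchillas with 50 CFU S. pneumoniae WT3 in 100 µl PBS inoculated into both middle ear bullae. […] MEF (30-100 µl) was drawn at 1 h predose and at 1, 2, 5, 8 and 10 h. It was serially diluted and plated on 5% sheep blood agar at 37°C under 10% CO2, with counts read at 24 and 48 h. Detection threshold was 25 CFU/ml.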

Data set [5] can be described thus: Efflux clearance from middle ear fluid to plasma in Chinchilla lanigera assessed as unbound Km at 40000 ug/kg, iv followed by local dose of 66 ug/kg into intra-middle ear by compartmental microdialysis. The format is ADME, organism-based.
Data set [6] is described as follows: Efflux clearance from middle ear fluid to plasma in Streptococcus pneumoniae WT3-infected Chinchilla lanigera assessed as unbound Km at 40000 ug/kg, iv followed by local dose of 19 ug/kg into intra-middle ear by compartmental microdialysis. In kind it is ADME, organism-based.
A short description of data set [7]: Cmax in Chinchilla lanigera at 15 mg/kg, iv followed by local dose of 13 to 235 ug/kg into intra-middle ear. The format is ADME, organism-based. Also on record: dose 15 mg/kg, route intravenous. The note with it: in vivo. An outline of the steps: as §1
Data set [8] in a line: Efflux clearance from middle ear fluid to plasma in Chinchilla lanigera assessed as unbound Km at 40000 ug/kg, iv followed by local dose of 13 ug/kg into intra-middle ear by compartmental microdialysis. In kind it is ADME, organism-based.
The nature of data set [9]: Cmax in Chinchilla lanigera at 40 mg/kg, iv followed by local dose of 13 to 235 ug/kg into intra-middle ear. Also on record: dose 40 mg/kg, route intravenous. The note with it: in vivo. In kind it is ADME, organism-based. The method, boiled down: as §1
Data set [10] is described as follows: Efflux clearance from middle ear fluid to plasma in Chinchilla lanigera assessed as unbound Km at 15000 ug/kg, iv followed by local dose of 164 ug/kg into intra-middle ear by compartmental microdialysis. In kind it is ADME, organism-based.
Data set [11] in a line: Terminal half life in Chinchilla lanigera at 40 mg/kg, iv. The format is ADME, organism-based. Also on record: dose 40 mg/kg, route intravenous. The note with it: in vivo, read-out: beta t1/2 (converted). An outline of the steps:
as §1

A short description of data set [12]: Efflux clearance from middle ear fluid to plasma in Chinchilla lanigera assessed as unbound Km at 40000 ug/kg, iv followed by local dose of […] into intra-middle ear by compartmental microdialysis. In kind it is ADME, organism-based.
The nature of data set [13]: Efflux clearance from middle ear fluid to plasma in Streptococcus pneumoniae WT3-infected Chinchilla lanigera assessed as unbound Km at 40000 ug/kg, iv followed by local dose of 96 ug/kg into intra-middle ear by compartmental microdialysis. The format is ADME, organism-based.
For data set [14], the system named is Streptococcus pneumoniae. Briefly: Antimicrobial activity against amoxicillin-intermediate resistant Streptococcus pneumoniae. In kind it is functional.
For data set [15], the system named is Streptococcus pneumoniae. The data set is described as follows: Antimicrobial activity against Streptococcus pneumoniae WT3 infected in bolus iv dosed Chinchilla lanigera assessed as log reduction in bacterial count within 5 hrs of additional local drug administration into intra-middle ear. The format is functional. An outline of the steps:
as §2

Take `CC1(C)S[C@@H]2[C@H](NC(=O)[C@H](N)c3ccc(O)cc3)C(=O)N2[C@H]1C(=O)O` [AMOXICILLIN]: the Km in [1] was 34 µg/mL; in data set [5], 54.9 µg/mL; in data set [6] it was 35.9 µg/mL; in data set [8] it was 4.5 µg/mL; in data set [10], 17.8 µg/mL; in data set [12] it was 9.3 µg/mL. Further, in data set [13], the Km is 48.6 µg/mL. Also, the half-life in data set [2] and in [11] was 18 min each time. For the same compound, the MIC against Streptococcus pneumoniae [3] is 8 µg/mL (≈ 21.9 µM); against Streptococcus pneumoniae [14], 1 µg/mL (≈ 2.74 µM). The Activity in the data set with Streptococcus pneumoniae [4] was found to be 2; in the data set on Streptococcus pneumoniae [15] it was 5. Besides, the Cmax in [7] stood at 111 µg/mL; in data set [9] it was 8.8 µg/mL.

The Km is the substrate concentration at which the rate is half of its maximum. The MIC is the lowest concentration found to suppress growth. What is called Cmax is the maximum level reached in the sampled fluid or tissue.
